Calls of active or inactive are those of the source. The calls are words filed in the database; no cut-off is given here.
Key:
Format in all cases: functional
[1] = target: Angiotensin II receptor (AT-1) type-1 (Rattus norvegicus) (UniProt P29089+P25095); assay: Angiotensin II pressor effect in rats after oral dose of 30 uM/kg
Summary of the method: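 Conscious rats given vehicle by gavage, then an iv bolus Ang II challenge as control pressor response; drug at 30 μmol/kg by oral gavage, Ang II re-challenge at intervals up to 240 min. 6–8 rats per dose. […]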

[2] = target: T1, Endothelin-1 receptor (Rattus norvegicus) (UniProt P26684); assay: Endothelin pressor effect in rats after oral dose of 30 uM/kg
T1 sequence (whole entry): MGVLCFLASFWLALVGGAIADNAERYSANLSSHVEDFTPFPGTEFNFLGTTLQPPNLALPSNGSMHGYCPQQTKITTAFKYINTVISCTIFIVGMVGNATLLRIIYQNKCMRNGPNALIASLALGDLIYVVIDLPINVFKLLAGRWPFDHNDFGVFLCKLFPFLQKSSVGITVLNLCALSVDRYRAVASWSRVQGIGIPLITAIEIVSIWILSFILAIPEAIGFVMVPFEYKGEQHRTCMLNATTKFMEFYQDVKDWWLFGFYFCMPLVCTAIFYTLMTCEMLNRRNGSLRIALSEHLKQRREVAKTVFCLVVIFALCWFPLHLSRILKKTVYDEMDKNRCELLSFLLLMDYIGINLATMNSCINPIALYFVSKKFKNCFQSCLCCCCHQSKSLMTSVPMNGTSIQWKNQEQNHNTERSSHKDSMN
Summary of the method: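 Conscious normotensive rats; big endothelin-1 (1.0 nmol/kg iv) challenge after vehicle gave the control pressor response. Drug at 30 μmol/kg given po (or iv), then bET-1 re-challenge at various times after dosing. 6–8 rats per group.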

Caco-2 = assay: Permeability in Caco-2 cell monolayer

In the case of `Cc1noc(NS(=O)(=O)c2ccccc2-c2ccc(-c3ncco3)cc2)c1C`, the Activity [1] is reported as “inactive” and the Activity [2] is reported as 9700 AUC units.

In the case of `CCCCC1=NC2(CCCC2)C(=O)N1Cc1ccc(-c2ccccc2S(=O)(=O)Nc2noc(C)c2C)c(COCC)c1`, the Activity [1] is reported as 18600 AUC units and the Activity [2] is reported as 15800 AUC units.

`CCCCC1=NC2(CCCC2)C(=O)N1Cc1ccc(-c2ccccc2S(=O)(=O)Nc2onc(C)c2C)c(COCC)c1` showed an Activity [1] of 13900 AUC units, an Activity (Caco-2) of 170 nm/s and an Activity [2] of 3900 AUC units.

With `CCCCC1=NC2(CCCC2)C(=O)N1Cc1ccc(-c2ccccc2S(=O)(=O)Nc2noc(C)c2C)c(CCC)c1` the Activity [1] was 16300 AUC units and the Activity [2] was 13000 AUC units.

For `CCCCC1=NC2(CCCC2)C(=O)N1Cc1ccc(-c2ccccc2-c2nnn[nH]2)cc1` [IRBESARTAN], the Activity [1] was 13500 AUC units, the Activity (Caco-2) was 100 nm/s and the Activity [2] was “inactive”.

With `CCCCC1=NC2(CCCC2)C(=O)N1Cc1ccc(-c2ccccc2S(=O)(=O)Nc2onc(C)c2C)c(CCC)c1` the Activity [1] was 15900 AUC units, the Activity (Caco-2) was 240 nm/s and the Activity [2] was 8600 AUC units.

Compound `CCCCC1=NC2(CCCC2)C(=O)N1Cc1ccc(-c2ccccc2S(=O)(=O)Nc2onc(C)c2C)c(CN2CCC(C)(C)C2=O)c1` [BMS-248360] has an Activity [1] of 5800 AUC units, an Activity (Caco-2) of 30 nm/s and an Activity [2] of 7900 AUC units.

Source: ChEMBL document CHEMBL1145286, “Dual angiotensin II and endothelin A receptor antagonists: synthesis of 2'-substituted N-3-isoxazolyl biphenylsulfonamides with improved potency and pharmacokinetics” (2005)
